HEK293 NFkB inh – inhibitors of PMA/ionomycin-induced NF-kB reporter, primary screen, antigen receptor NF-kB inhibitor project, cell-based, HEK-293 luciferase reporter, luminescence; HEK-293 NF-kB luciferase reporter; inhibition, % at 3 µM; 62,000 compounds, 0.21% hits; AID 465, 2006;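 active = inhibition above the mean of all tested compounds plus 3 SD, cut at about 40% in these data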;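 also: 0% = stimulated DMSO wells and 100% = 10 µM reference inhibitor 5653914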
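Material: HEK-293 cells with stable firefly luciferase reporter driven by four HIV NF-kB elements / Also added: PMA plus ionomycin mix as NF-kB-activating stimulus / Compound dosing: 3 µM once, 0.30% DMSO / Times: 1 h pretreatment, 16 h stimulation, 37 °C / Signal: luminescence / Evaluation: per-plate % inhibition versus controls / Benchmarks: DMSO and 10 µM reference inhibitor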
JNK3 blocker – JNK3 kinase activity inhibitors, primary screen, biochemical, human, purified enzyme; Mitogen-activated protein kinase 10 (Homo sapiens), P53779; HTS; inhibition, % at 8 µM; 60,000 compounds, 0.61% hits; in the data active = inhibition above about 17%;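 also: 0% = DMSO and 100% = reference inhibitor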
Target sequence (P53779 whole entry, looked up): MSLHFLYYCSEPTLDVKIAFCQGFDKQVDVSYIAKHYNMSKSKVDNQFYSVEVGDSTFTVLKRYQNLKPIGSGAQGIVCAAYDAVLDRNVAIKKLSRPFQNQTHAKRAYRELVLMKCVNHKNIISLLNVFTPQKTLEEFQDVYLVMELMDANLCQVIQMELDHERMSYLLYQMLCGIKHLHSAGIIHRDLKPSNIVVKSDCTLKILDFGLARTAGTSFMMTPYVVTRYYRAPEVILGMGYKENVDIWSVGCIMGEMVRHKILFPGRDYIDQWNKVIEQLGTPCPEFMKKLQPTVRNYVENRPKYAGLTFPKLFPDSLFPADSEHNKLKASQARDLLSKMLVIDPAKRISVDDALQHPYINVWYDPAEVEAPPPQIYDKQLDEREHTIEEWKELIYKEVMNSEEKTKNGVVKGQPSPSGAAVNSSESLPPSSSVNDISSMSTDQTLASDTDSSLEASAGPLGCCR
M1 antagonist – antagonists of rat M1 muscarinic receptor. Muscarinic acetylcholine receptor M1 (Rattus norvegicus), P08482. CHO-M1 cells, Fluo-4 calcium, ACh EC80 antagonist mode; hits give low values. B-score at 10 µM. 64,000 compounds, 3.4% hits;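 active = calcium fluorescence response, raw or row-and-column corrected B-score, differing from the plate sample mean either way at a set confidence level, mostly lower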
BAP1 inh – inhibitors of BAP1 deubiquitinase, primary screen, biochemical, Ub-AMC fluorescence, kinetic | recombinant BAP1, Ub-AMC hydrolysis fluorescence kinetic; hits give low values | calls only at 20 µM | 72,000 compounds, 0.48% hits;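 active = activity remaining at or below 50% of control, provided the compound also passes the data quality filters; inactive = the rest, including low values that fail the filters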;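 also: 100% = DMSO wells rate and 0% = substrate alone blank rate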
M1 agonist – M1 muscarinic receptor agonists, primary screen, CHO-M1 cells, Fluo-4 calcium, agonist mode | Fluo-4 calcium fluorescence; hits give high values | 64,000 compounds, 3% hits | B-score at 10 µM | Muscarinic acetylcholine receptor M1 | AID 626, 2007;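 active = fluorescence rise, raw or as B-score row- and column-corrected plate score, outside the 99.7% band of its plate's samples, either direction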
Her2 expr inh – inhibitors of Her2 protein expression, primary screen, SKBR-3 cells, AlphaScreen, 66K library; SKBR-3 HER2 protein level, 18-24 h; hits give low values; HER2 level % of control, % at 10 µM; 65,000 compounds, 0.69% hits;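 active = HER2 level under 5% of the carrier-only control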;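 also: 100% = DMSO carrier and 0% = 500 nM PU-H71 HSP90 inhibitor; lower value means stronger loss of Her2 protein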
M1 antag confirm – rat M1 muscarinic receptor antagonists, confirmation, CHO cells, Fluo-4 calcium, duplicate. shares compounds with M1 antagonist. ACh EC80 antagonism; hits give low values. calcium response (max-min fluorescence) at 10 µM. 1,700 compounds, 43% hits. AID 677, 2007;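 active = calcium response below the same-plate mean of wells given acetylcholine alone at its 80%-effect dose, minus 3 SD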;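 also: raw fluorescence intensity difference in arbitrary instrument units and not normalized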
mGluR4 antag – human mGluR4 response to M1 antagonist hits, M1 allosteric modulator project, cell-based, antagonist mode, secondary assay 1 | 1,700 compounds, 0.9% hits | shares compounds with M1 antagonist | AID 678, 2007 | fluorescence response (max-min) at 10 µM | CHO-mGluR4 calcium flux, Fluo-4 fluorescence, glutamate EC80; hits give low values;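 active = fluorescence response below the plate's average for near-maximal glutamate wells, less 3 SD of those wells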;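 also: raw unnormalized fluorescence span taken in the window right after glutamate addition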
Starred values were filed as active, the others as inactive; i = inactive; x = not tested or not shown. An excerpt weighted towards active compounds, which were near 6.6% of everything screened.

SMILES	HEK293 NFkB inh	JNK3 blocker	M1 antagonist	BAP1 inh	M1 agonist	Her2 expr inh	M1 antag confirm	mGluR4 antag
CC1=C(C(=O)Nc2ccccc2)C(c2ccccc2O)NC(=S)N1 (configuration not stated)	x	x	x	i	x	x	x	x
O=C(NCCN1CCOCC1)c1ccc2c(c1)N(Cc1ccccc1)C(=O)CS2	5	x	-3*	i	-0.33	97	344*	230
CCOC(=O)Nc1ccc2c(c1)N(C(=O)CN1CCN(C)CC1)c1ccccc1S2	6	-5	-13*	i	-0.7	127	46*	226
Cn1c(=O)c2c(nc(Sc3ncccn3)n2Cc2ccc(Cl)cc2)n(C)c1=O	2	7	0.2	i	-0.99	119	x	x
Cc1ccc(S(=O)(=O)N2CCN(C3CCN(Cc4ccccc4)CC3)CC2)cc1	13	-5	-15*	i	-0.031	114	292*	265
FC(F)(F)C(Oc1nc(NC2CCCCC2)nc(N2CCOCC2)n1)C(F)(F)F	19	1	-0.2	i	-0.75	136	x	x
O=C(Nc1ccc(Cl)cc1)N1CCN(c2ccc3nnc(-c4ccc(F)cc4)n3n2)CC1	11	0	-4.4*	i	0.73	93	386*	258
CCCCS(=O)(=O)Nc1ccc2c(c1)ncn2C1CCCCC1	20	-14	-0.42	i	-0.16	121	x	x
CCCCn1cnc2sc3c(c2c1=N)CCCC3	18	1	-2.5*	i	-0.66	92	580	221
Cn1c(NC(=O)COc2ccc(Cl)cc2)cc(=O)n(C)c1=O	x	x	x	i	x	x	x	x
CCN1CCN(C(c2cccs2)C(C)NC(=O)c2cccnc2)CC1 (configuration not stated)	7	4	-1.4*	i	-0.086	101	578*	239
Cn1c(=O)c2c(nc(SCCN3CCCCC3)n2Cc2ccc(Cl)cc2)n(C)c1=O	x	1	-7.8*	i	-0.88	107	87*	248
Cc1c(C(=O)NCCCN2CCCC2=O)oc2ccc(S(=O)(=O)N3CCOCC3)cc12	21	x	-0.19	x	0.03	197	x	x
COC(=O)CC1Oc2ccccc2N(Cc2ccccc2)C1=O (configuration not stated)	-2	1	-2.4*	i	-0.054	102	669	243
Cc1c(C#N)c(SCC(N)=O)nc2c1CCCC2	15	3	-2*	i	0.28	120	648	246
O=C(c1coc2ccccc2c1=O)N1CCN(c2cccc(C(F)(F)F)c2)CC1	8	x	-8.7*	x	0.31	126	178*	256
O=C(CSc1nnc(COc2ccc(Cl)cc2)o1)OC1CCCCC1	8	4	1.3	i	0.004	103	x	x
NS(=O)(=O)c1ccc(Cl)c(C(=O)Nc2cccc([N+](=O)[O-])c2)c1	x	x	x	i	x	x	x	x
O=C(NCCCn1ccnc1)C1c2ccccc2Oc2ccccc21	11	-6	-6*	i	0.74	86	309*	228
CN(C)c1ccc(NC(=O)CN2CCN(CC(=O)Nc3ccc(F)cc3)CC2)cc1	2	-8	-4.6*	i	-0.73	99	718	263
CCOC(=O)c1ccc2c(c1)nc(C1CCN(S(=O)(=O)c3cccs3)CC1)n2CC	5	-2	-2.9*	i	1.8	73	474*	210
CCCCOc1ccc(C(=O)N2CCC(C)CC2)cc1	6	-4	0.084	i	0.67	91	x	x
CC1CN(c2nc3c(c(=O)n(C)c(=O)n3C)n2Cc2c(F)cccc2Cl)CC(C)O1 (configuration not stated)	9	-1	0.53	i	0.99	151	x	x

Assay outcomes as filed in PubChem BioAssay.
